Only some compounds are listed: those with a hit (about 3.7% of all), similar ones and a draw of the others.
KCNQ1 inh – inhibitors of human KCNQ1 channel, primary screen, cell-based, thallium flux, high-throughput. CHO-K1 KCNQ1, FluxOR thallium flux fluorescence; active compounds read high. B-score at 10 µM. 310,000 tested, 1.3% active. AID 2642, 2010;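 active = compounds whose thallium flux B-score, printed positive for inhibition, exceeds three library SD while starting fluorescence stays within three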;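 also: channel opened by potassium depolarization with thallium stimulus after 20 min compound exposure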
Target sequence (P51787 whole entry, looked up): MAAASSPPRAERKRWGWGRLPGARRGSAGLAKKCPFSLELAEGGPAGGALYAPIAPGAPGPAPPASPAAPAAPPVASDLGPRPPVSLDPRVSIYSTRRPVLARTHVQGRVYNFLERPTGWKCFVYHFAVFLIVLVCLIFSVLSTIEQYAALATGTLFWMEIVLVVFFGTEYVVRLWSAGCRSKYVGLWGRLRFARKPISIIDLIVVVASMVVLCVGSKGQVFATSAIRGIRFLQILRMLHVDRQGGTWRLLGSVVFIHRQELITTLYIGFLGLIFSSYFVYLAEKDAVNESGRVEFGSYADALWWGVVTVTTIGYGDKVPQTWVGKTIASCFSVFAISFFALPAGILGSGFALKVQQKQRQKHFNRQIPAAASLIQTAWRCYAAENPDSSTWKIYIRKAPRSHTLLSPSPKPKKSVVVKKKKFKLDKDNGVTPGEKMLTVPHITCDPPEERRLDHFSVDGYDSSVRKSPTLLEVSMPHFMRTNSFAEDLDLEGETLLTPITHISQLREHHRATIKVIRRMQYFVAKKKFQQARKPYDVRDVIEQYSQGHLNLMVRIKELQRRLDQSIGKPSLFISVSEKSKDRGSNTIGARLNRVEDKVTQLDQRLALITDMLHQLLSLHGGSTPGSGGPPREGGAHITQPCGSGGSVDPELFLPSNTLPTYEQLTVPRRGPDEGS
hERG protect – hERG rescue from dofetilide block, primary screen, cell-based, CHO-hERG, FluxOR thallium flux, dofetilide IC70; dofetilide IC70 present; activation (rescue from dofetilide block), less the hit threshold, % at 10 µM; 310,000 tested, 0.51% active;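 active = activation above the mean of controls blocked by dofetilide plus 5 SD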;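 also: thallium influx through hERG after potassium depolarization seen as dye fluorescence rise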
KCNQ1 act – potentiators or activators of KCNQ1 channel, primary screen, cell-based, thallium flux, high-throughput; CHO-K1 KCNQ1, thallium flux FluxOR fluorescence; active compounds read high; B-score at 10 µM; AID 2648, 2010; 310,000 tested, 0.35% active; Potassium voltage-gated channel subfamily KQT member 1 (Homo sapiens), P51787;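 active = fluorescence ratio B-score, a plate-corrected score, at least three library SD, with initial intensity B-score within 5 SD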
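Assay system: CHO-K1 cells stably expressing KCNQ1. Medium: assay buffer for compound exposure, DMSO matched across wells. Timing: 37 °C overnight plating, 90-min dark dye load, 20-min compound pretreatment. Signal: kinetic FluxOR fluorescence, 10 s baseline plus 110 s post-stimulus.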
KCNK3 block – human KCNK3 channel inhibitors, primary screen, CHO cells, FluxOR thallium flux, B-score | Potassium channel subfamily K member 3 (Homo sapiens), O14649 | FluxOR fluorescence; active compounds read low | B-score at 10 µM | 340,000 tested, 0.84% active | AID 602410, 2012;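 active = B-score under library mean minus 4 SD, starting fluorescence ratio at most library mean plus 5 SD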;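 also: more negative B-score means stronger inhibition of thallium flux through KCNK3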
KCNK9 block – KCNK9 potassium channel inhibitors, primary screen, HEK293 cells, thallium flux; FluxOR thallium flux fluorescence; active compounds read low; B-score at 10 µM; 310,000 tested, 1.2% active;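 active = ratio B-score over 3 SD below the library mean, with starting fluorescence within 5 SD of its mean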;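 also: negative B-score means less thallium flux so channel inhibition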
Kir21 inh – inhibitors of mouse Kir2.1 inward-rectifier potassium channel | HEK293-Kir2.1, FluxOR thallium flux fluorescence; active compounds read low | 310,000 tested, 0.85% active | AID 1672, 2009 | B-score at 10 µM | Inward rectifier potassium channel 2 (Mus musculus), P35561;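 active = fluorescence ratio B-score at or below minus 3 SD of library scores, with starting-brightness B-score within 2 SD, cut at about -4.2 in these data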;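 also: channel flux triggered by added potassium and thallium sulfate stimulus; B-score of peak minus minimum fluorescence over baseline after thallium stimulus; more negative B-score means stronger Kir2.1 block with less thallium influx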
KCNK9 block conf – KCNK9 potassium channel inhibitors, confirmation, HEK293 cells, thallium flux, duplicate; 4,900 tested, 43% active; inhibition, % at 10 µM; shares compounds with KCNK9 block; FluxOR thallium flux fluorescence;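 active = thallium signal inhibited by more than 5 SD of the compound-free buffer control wells, on both duplicate plates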
Kir2-1 spec – mouse Kir2.1 channel inhibition, confirmation, selectivity assay for KCNK9 modulator project, cell-based, HEK293, thallium flux. inhibition, % at 10 µM. 4,900 tested, 4% active. Kir2.1 cells, FluxOR thallium flux fluorescence. shares compounds with KCNK9 block;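 active = thallium signal drop more than 5 SD beyond the mean of the no-compound control wells, seen in both duplicate plates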;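 also: signal is fluorescence rise after thallium addition divided by baseline fluorescence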
HEK293 Tl ctr – thallium flux in non-induced HEK293 cells, confirmation, counter-screen for KCNK9 inhibitor project, cell-based, second counter screen, non-induced KCNK9-HEK293. shares compounds with KCNK9 block. FluxOR thallium flux. inhibition, % at 10 µM. 4,900 tested, 40% active;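 active = thallium signal drop beyond 5 SD of the untreated control mean, on both duplicate plates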
Of the large screens only hits and unclear results are named; the others gave an inactive call (follow-up assays come after a bar, where shown).

CCCOc1ccc(CNC(=O)Cc2cccs2)cc1	none
O=S(=O)(c1cccc(S(=O)(=O)N2CCCC2)c1)c1cccc(S(=O)(=O)N2CCCC2)c1	KCNK9 block -9.2 | KCNK9 block conf 54% | Kir2-1 spec inactive | HEK293 Tl ctr inactive
O=C(Nc1cccc(F)c1)C1CCCN(S(=O)(=O)c2ccccc2)C1 (stereo not drawn)	none
O=c1c2ccccc2c(-c2ccccc2)nn1Cc1c(Cl)cccc1Cl	KCNK9 block -10 | KCNK9 block conf 33% | Kir2-1 spec inactive | HEK293 Tl ctr 36%
COc1ccccc1/C=C/C=C(\C#N)C(=O)NC(C)c1ccccc1 (stereo not drawn)	none | KCNK9 block conf inactive | Kir2-1 spec inactive | HEK293 Tl ctr inactive
Cc1ccnc(NC(=S)N2CCN(c3cccc(C(F)(F)F)c3)CC2)c1	none | KCNK9 block conf inactive | Kir2-1 spec inactive | HEK293 Tl ctr inactive
O=C(COc1ccc(Cl)cc1)NC1CC1	none
CC(C)CNC(=O)N1c2ccccc2Sc2ccccc21	none | KCNK9 block conf inactive | Kir2-1 spec inactive | HEK293 Tl ctr inactive
Cc1cccc(N2CCN(C(=O)c3ccc(N4CCCC4=O)cc3)CC2C)c1 (stereo not drawn)	none
CCOC(=O)c1c(NC(=O)c2ccccc2C(=O)O)sc2c1CCC2	none
Cc1ccc(-c2csc(NC(=O)c3ccc(-c4ccccc4)cc3)n2)o1	KCNK9 block -9.7 | KCNK9 block conf inactive | Kir2-1 spec inactive | HEK293 Tl ctr inactive
COC(=O)c1ccc(C(=O)OC)c(NC(=O)COC(=O)CC2CC3CCC2C3)c1 (stereo not drawn)	KCNK3 block -13.9, KCNK9 block -13.3 | KCNK9 block conf 50.5% | Kir2-1 spec inactive | HEK293 Tl ctr 29.0%
CCCOc1ccc(Cc2c(Cl)nc(SC)nc2N(C)C)cc1	none
Cc1cnc(NC(=O)c2c(Cl)cnn2C)s1	none
N#CC(c1ccccc1O)N1N=C(c2ccccc2)CC1c1ccccc1 (stereo not drawn)	KCNQ1 inh 12, KCNK9 block -10.5 | KCNK9 block conf 40.5% | Kir2-1 spec inactive | HEK293 Tl ctr 47.0%
COc1ccc(-c2csc3nc(-c4ccccc4OC)oc(=O)c23)cc1	KCNK9 block -11 | KCNK9 block conf 72% | Kir2-1 spec inactive | HEK293 Tl ctr inactive
CCOC(=O)Cn1nc(-c2ccccc2)c2ccccc2c1=O	none
CCOC(=O)c1[nH]c2ccccc2c1NC(=O)C(C)(C)C	none
Cc1cc(CNC[C@H]2O[C@@H](n3cnc(C(N)=O)n3)[C@H](O)[C@@H]2O)c(C)n1-c1cccnc1	none (no result: KCNQ1 inh, hERG protect, KCNQ1 act, KCNK9 block, Kir21 inh)
N#Cc1cccc(N=c2ssnc2Cl)c1	hERG protect 5.2 | KCNK9 block conf inactive | Kir2-1 spec inactive | HEK293 Tl ctr inactive
COc1ccc(CCNCC(C)c2ccccc2)cc1 (stereo not drawn)	none
Cc1noc(C)c1NC(=O)Nc1ccc2c(c1)C(=O)N([C@H](C)CO)C[C@H](C)[C@@H](CN(C)C(=O)NC1CCCCC1)O2	none (no result: KCNQ1 inh, hERG protect, KCNQ1 act, KCNK9 block, Kir21 inh)
Cc1ccc(SCc2cc(=O)[nH]c(/N=C(\N)Nc3ccc(C)c(C)c3)n2)cc1	none | KCNK9 block conf inactive | Kir2-1 spec inactive | HEK293 Tl ctr inactive
CCCCCCCCCCn1c2c(c(=N)c3c1CCC3)CCC2	KCNQ1 inh 6, hERG protect 58, KCNK9 block -18, Kir21 inh -8.6 | KCNK9 block conf 63% | Kir2-1 spec 86% | HEK293 Tl ctr 26%
Cc1ccc(CSCC(=O)Nc2ccccc2F)cc1	none | KCNK9 block conf inactive | Kir2-1 spec inactive | HEK293 Tl ctr inactive
O=C(CCc1c[nH]c2ccccc12)OCC(=O)N1CCN(S(=O)(=O)c2ccccc2)CC1	none
Cc1ccccc1NC(=O)c1cc2c(C)nc3ccccc3c2o1	none
c1ccc2c(c1)ncn2CCCOc1ccc2c(c1)CCC2	none | KCNK9 block conf inactive | Kir2-1 spec inactive | HEK293 Tl ctr inactive
CCCCN1C[C@H](Cc2ccccc2)[C@@H](CC(=O)NCc2ccc(OC)cc2)C1=O	none
CC(=O)c1ccc(NC(=O)C2CC(=O)N(C(C)C)C2)cc1 (stereo not drawn)	none
Cc1cc(OC(=O)c2ccc(C)c(C)c2)c([N+](=O)[O-])c(=O)[nH]1	none
CN(C)CCCn1c(=O)n(CCc2ccccc2)c(=O)c2c3c(sc21)CCCCC3	none
O=C(c1ccc(F)cc1)N1CCN(c2cc(N3CCCCC3)c(F)cc2[N+](=O)[O-])CC1	none | KCNK9 block conf inactive | Kir2-1 spec inactive | HEK293 Tl ctr inactive
Cc1cc(OCCn2nc(C(=O)O)c3ccccc3c2=O)ccc1C(C)C	none | KCNK9 block conf inactive | Kir2-1 spec inactive | HEK293 Tl ctr inactive
CC1CCN(S(=O)(=O)c2ccc3c(c2)N(CC(=O)NCCCN2CC(C)CC(C)C2)C(=O)CS3)CC1 (stereo not drawn)	none
CCC(=O)N(c1nnc(SCC(=O)Nc2ccccc2Cl)s1)C1CC1	none (no result: KCNQ1 inh, hERG protect, KCNQ1 act, KCNK9 block, Kir21 inh)
CN(CC(=O)NC1CCCCCCC1)S(=O)(=O)c1cccc2cccnc12	none | KCNK9 block conf inactive | Kir2-1 spec inactive | HEK293 Tl ctr inactive
COCCN1C(=O)C(CC(=O)Nc2ccc(C(C)=O)cc2)SC1=Nc1ccccc1 (stereo not drawn)	none
COc1ccc(CC(=O)NNC(=O)c2ccc(NC(C)=O)cc2)cc1	none
Cn1c(=O)c2c(SCC(=O)Nc3ccc4c(c3)OCCO4)nc(CC(C)(C)C)nc2n(C)c1=O	none | KCNK9 block conf inactive | Kir2-1 spec inactive | HEK293 Tl ctr inactive
CCOc1ccc(Br)cc1S(=O)(=O)Nc1ccccc1N1CCOCC1	KCNK9 block -10 | KCNK9 block conf inactive | Kir2-1 spec inactive | HEK293 Tl ctr inactive

Screens deposited in PubChem by Johns Hopkins Ion Channel Center.
